Measured values: ChEMBL document CHEMBL5653631, “A Potent and Selective ULK1 Inhibitor Suppresses Autophagy and Sensitizes Cancer Cells to Nutrient Stress” (iScience, 2018)
Each block holds one compound with its values, some of them ahead of it.

Columns and labels:
[1] = target: T1, Serine/threonine-protein kinase PLK4 (Homo sapiens) (UniProt O00444); assay: Inhibition of human recombinant PLK4 at 500 nM in presence of ATP by radiometric assay relative to control
T1 sequence (whole entry): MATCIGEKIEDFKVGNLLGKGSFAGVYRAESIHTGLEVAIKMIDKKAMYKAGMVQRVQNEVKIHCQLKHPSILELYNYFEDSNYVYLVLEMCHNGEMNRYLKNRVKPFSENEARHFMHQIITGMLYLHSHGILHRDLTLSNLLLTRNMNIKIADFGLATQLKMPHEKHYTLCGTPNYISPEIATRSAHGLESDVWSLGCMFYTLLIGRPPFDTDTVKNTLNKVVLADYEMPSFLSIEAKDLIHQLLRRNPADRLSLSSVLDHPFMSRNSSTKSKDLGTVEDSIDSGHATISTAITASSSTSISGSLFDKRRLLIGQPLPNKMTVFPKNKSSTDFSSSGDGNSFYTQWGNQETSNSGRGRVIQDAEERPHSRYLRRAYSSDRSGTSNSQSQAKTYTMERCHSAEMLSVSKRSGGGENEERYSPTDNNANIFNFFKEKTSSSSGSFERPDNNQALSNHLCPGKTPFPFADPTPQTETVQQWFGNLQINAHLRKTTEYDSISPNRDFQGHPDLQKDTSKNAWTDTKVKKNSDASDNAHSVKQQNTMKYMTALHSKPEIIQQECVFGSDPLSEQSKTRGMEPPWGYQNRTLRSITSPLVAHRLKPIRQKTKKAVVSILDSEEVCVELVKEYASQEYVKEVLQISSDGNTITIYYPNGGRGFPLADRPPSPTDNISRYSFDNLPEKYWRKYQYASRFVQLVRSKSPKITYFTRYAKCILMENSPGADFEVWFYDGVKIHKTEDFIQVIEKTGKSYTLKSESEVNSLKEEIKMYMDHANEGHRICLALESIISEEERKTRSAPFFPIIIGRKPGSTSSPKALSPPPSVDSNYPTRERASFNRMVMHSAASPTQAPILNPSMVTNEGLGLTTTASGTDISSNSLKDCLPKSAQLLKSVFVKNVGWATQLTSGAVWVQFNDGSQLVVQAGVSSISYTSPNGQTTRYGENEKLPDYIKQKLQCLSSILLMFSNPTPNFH

[2] = target: Ephrin type-A receptor 7 (Homo sapiens) (UniProt Q15375); assay: Inhibition of human recombinant EphA7 at 500 nM in presence of ATP by radiometric assay relative to control
[3] = target: Serine/threonine-protein kinase WNK3 (Homo sapiens) (UniProt Q9BYP7); assay: Inhibition of human recombinant Wnk3 at 500 nM related to control ULK1
[4] = target: Macrophage-stimulating protein receptor (Homo sapiens) (UniProt Q04912); assay: Inhibition of human recombinant RON at 500 nM related to control ULK1
[5] = target: Epidermal growth factor receptor (Homo sapiens) (UniProt P00533); assay: Inhibition of human recombinant EGFR at 15 nM related to control ULK1
[6] = target: Dual specificity protein kinase CLK4 (Homo sapiens) (UniProt Q9HAZ1); assay: Inhibition of human recombinant CLK4 at 15 nM related to control ULK1
[7] = target: T2, Protein kinase C zeta type (Homo sapiens) (UniProt Q05513); assay: Inhibition of human recombinant PKCz at 15 nM in presence of ATP by radiometric assay relative to control
T2 sequence (whole entry): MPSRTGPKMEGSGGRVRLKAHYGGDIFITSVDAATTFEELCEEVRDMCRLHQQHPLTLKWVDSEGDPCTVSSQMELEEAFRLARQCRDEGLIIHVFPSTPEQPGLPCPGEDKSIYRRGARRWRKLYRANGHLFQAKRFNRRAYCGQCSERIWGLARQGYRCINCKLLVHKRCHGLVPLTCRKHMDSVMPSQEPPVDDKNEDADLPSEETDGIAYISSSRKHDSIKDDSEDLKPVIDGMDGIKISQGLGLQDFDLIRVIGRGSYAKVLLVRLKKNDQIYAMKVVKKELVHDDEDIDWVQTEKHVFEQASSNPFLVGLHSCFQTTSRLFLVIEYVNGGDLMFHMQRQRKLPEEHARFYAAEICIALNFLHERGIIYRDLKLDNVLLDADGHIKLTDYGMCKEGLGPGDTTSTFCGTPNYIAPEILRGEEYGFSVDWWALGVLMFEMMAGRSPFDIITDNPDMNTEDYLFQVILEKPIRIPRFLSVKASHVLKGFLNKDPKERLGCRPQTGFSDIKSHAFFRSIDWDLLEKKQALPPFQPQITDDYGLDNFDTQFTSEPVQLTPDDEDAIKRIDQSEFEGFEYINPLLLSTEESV

[8] = target: MAP kinase-activated protein kinase 3 (Homo sapiens) (UniProt Q16644); assay: Inhibition of human recombinant MAPKAPK3 at 15 nM in presence of ATP by radiometric assay relative to control
[9] = target: Ephrin type-A receptor 2 (Homo sapiens) (UniProt P29317); assay: Inhibition of human recombinant EphA2 at 15 nM in presence of ATP by radiometric assay relative to control
[10] = target: 5'-AMP-activated protein kinase catalytic subunit alpha-1 (Homo sapiens) (UniProt Q13131); assay: Inhibition of human recombinant AMPKa1 at 40 nM in presence of ATP by radiometric assay relative to control
Summary of the method: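 Panel of 327 recombinant human kinases, each assayed in vitro by radiometric activity assay in duplicate at a single inhibitor concentration per compound, chosen with reference to its ULK1 inhibition. Activity remaining was expressed as percent of vehicle control, and percent inhibition was calculated as 100 minus percent activity remaining.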

[11] = target: ALK tyrosine kinase receptor (Homo sapiens) (UniProt Q9UM73); assay: Inhibition of human recombinant ALK at 40 nM related to control ULK1
Summary of the method: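 Radiometric activity assays in a panel of 327 human recombinant kinases, each run in duplicate at one inhibitor concentration. Activity remaining is expressed as percent of vehicle control, and percent inhibition is calculated as 100% minus percent activity remaining.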

[12] = target: Serine/threonine-protein kinase pim-3 (Homo sapiens) (UniProt Q86V86); assay: Inhibition of human recombinant PIM3 at 40 nM in presence of ATP by radiometric assay relative to control

Chain of Epidermal growth factor receptor (Homo sapiens) (P00533 whole entry): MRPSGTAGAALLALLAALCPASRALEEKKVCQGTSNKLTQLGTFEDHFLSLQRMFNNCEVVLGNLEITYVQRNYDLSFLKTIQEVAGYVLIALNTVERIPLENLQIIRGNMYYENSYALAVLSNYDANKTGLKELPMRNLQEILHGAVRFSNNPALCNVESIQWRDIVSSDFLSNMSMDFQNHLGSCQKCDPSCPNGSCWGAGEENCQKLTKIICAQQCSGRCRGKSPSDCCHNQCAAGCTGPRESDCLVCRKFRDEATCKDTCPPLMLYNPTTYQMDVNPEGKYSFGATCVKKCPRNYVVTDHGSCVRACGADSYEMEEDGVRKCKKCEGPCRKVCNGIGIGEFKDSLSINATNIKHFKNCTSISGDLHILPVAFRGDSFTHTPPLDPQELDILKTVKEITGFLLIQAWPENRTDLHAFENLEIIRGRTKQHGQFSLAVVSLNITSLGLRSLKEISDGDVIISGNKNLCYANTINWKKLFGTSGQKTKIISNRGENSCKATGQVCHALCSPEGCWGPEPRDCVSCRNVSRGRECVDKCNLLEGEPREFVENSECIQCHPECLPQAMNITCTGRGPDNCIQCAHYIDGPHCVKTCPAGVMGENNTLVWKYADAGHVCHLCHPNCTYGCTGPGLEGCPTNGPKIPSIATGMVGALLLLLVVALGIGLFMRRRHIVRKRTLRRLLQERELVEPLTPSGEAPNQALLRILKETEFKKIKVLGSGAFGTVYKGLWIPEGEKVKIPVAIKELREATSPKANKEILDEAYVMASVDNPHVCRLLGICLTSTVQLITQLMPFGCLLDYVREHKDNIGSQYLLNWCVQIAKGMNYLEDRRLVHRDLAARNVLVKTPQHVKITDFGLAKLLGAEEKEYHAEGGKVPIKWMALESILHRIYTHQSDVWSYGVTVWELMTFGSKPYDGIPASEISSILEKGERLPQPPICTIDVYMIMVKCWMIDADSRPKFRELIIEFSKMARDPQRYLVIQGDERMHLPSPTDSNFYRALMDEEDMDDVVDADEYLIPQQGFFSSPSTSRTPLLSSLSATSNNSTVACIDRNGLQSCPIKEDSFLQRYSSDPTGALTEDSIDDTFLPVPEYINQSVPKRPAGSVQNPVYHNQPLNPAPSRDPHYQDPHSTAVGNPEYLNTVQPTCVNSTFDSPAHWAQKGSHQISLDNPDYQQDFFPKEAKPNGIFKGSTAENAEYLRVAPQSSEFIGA
Chain of Dual specificity protein kinase CLK4 (Homo sapiens) (Q9HAZ1 whole entry, looked up): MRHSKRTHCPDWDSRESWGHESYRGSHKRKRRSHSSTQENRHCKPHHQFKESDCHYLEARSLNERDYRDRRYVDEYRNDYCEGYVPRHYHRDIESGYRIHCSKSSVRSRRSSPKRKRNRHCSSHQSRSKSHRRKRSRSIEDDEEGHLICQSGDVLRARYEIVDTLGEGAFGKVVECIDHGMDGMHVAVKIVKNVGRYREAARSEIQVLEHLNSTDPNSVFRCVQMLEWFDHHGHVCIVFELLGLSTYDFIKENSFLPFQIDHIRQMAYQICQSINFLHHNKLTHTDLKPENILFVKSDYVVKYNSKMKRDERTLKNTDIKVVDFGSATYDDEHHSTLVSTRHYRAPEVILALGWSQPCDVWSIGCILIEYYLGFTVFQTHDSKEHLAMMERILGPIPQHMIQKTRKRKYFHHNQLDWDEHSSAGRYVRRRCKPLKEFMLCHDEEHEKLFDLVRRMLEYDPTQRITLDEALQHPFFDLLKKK
Chain of Ephrin type-A receptor 2 (Homo sapiens) (P29317 whole entry): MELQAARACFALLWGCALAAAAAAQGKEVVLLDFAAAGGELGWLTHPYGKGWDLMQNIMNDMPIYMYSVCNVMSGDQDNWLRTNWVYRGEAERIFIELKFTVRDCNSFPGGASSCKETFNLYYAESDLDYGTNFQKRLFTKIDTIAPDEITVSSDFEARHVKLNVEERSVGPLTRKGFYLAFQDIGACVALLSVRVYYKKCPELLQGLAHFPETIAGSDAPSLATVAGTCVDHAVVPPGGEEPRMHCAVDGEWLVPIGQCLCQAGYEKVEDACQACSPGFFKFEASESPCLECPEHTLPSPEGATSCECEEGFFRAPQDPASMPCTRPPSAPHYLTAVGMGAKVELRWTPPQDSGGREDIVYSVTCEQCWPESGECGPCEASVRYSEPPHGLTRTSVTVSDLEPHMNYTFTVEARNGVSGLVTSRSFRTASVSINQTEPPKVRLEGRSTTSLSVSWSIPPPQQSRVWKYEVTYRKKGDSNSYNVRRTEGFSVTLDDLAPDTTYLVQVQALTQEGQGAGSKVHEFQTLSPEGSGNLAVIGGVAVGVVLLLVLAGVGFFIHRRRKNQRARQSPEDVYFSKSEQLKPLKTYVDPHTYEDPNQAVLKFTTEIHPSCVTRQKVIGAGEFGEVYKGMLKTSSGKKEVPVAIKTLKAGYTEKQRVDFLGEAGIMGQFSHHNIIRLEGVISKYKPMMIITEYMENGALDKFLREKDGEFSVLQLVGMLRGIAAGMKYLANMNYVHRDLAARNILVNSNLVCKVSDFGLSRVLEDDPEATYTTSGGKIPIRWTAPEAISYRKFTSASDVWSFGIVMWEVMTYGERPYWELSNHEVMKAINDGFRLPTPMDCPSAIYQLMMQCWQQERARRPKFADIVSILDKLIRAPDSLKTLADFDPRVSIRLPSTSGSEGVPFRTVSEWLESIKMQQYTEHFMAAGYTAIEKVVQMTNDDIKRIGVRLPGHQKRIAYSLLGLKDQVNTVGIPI
Chain of MAP kinase-activated protein kinase 3 (Homo sapiens) (Q16644 whole entry, looked up): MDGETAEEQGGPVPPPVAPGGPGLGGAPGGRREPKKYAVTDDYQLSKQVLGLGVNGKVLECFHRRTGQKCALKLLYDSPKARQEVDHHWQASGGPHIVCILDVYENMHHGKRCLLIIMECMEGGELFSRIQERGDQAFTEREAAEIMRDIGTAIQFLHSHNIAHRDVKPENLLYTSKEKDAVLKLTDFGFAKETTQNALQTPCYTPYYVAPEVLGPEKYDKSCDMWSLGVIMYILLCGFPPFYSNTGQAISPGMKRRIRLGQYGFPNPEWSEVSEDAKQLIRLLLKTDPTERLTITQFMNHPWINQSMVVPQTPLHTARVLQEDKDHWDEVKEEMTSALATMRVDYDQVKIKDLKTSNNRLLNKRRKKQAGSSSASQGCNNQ
Chain of Ephrin type-A receptor 7 (Homo sapiens) (Q15375 28-998 limits assumed): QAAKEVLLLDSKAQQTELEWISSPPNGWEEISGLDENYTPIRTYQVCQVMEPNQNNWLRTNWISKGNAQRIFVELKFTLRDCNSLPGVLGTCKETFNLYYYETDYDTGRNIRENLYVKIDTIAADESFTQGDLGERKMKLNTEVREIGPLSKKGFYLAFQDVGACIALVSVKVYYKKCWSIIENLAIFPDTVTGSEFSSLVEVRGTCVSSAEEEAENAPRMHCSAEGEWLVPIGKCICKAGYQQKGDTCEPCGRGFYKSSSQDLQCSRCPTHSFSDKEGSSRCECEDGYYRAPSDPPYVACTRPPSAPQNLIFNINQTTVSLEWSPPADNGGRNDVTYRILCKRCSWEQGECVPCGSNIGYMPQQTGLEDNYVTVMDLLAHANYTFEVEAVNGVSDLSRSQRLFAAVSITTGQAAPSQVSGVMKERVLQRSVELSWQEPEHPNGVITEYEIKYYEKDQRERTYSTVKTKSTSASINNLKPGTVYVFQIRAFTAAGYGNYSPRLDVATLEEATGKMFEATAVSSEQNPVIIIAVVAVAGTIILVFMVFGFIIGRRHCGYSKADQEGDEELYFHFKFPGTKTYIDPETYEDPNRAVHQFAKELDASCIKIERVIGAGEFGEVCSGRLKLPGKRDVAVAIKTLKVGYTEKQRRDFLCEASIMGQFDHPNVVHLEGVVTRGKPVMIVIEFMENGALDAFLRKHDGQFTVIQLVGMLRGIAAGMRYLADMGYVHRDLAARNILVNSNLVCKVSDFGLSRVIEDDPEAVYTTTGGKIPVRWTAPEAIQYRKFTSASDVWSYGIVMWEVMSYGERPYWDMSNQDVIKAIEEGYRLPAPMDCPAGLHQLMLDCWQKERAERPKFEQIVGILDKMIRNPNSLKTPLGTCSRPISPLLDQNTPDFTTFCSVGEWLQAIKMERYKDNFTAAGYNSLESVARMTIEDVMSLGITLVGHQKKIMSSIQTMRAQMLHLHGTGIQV
Chain of 5'-AMP-activated protein kinase catalytic subunit alpha-1 (Homo sapiens) (Q13131 whole entry, looked up): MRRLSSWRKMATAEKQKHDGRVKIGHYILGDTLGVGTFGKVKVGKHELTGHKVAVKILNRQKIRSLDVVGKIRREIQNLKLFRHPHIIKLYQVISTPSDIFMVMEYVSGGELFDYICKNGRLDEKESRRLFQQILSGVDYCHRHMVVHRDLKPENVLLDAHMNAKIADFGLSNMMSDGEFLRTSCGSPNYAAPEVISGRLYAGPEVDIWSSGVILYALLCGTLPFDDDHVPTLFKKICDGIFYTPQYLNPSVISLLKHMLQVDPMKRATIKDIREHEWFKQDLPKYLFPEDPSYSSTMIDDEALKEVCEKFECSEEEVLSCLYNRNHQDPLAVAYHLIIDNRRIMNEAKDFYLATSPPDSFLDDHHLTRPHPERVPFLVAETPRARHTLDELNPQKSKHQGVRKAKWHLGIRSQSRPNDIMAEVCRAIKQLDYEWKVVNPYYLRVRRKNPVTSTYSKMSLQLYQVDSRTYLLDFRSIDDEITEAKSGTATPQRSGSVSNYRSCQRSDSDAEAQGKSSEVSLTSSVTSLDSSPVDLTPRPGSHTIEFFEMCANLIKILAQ

inhibition [1]: 46% | inhibition [2]: 0% | fold change (FC) [3]: 0.08 | fold change (FC) [4]: 0.01
Compound: CNC(=O)c1ccccc1Oc1nc(Nc2cc(OC)c(OC)c(OC)c2)ncc1Br

fold change (FC) [5]: 0.03 | fold change (FC) [6]: 0.94 | inhibition [7]: 0% | inhibition [8]: 0% | inhibition [9]: 0%
Compound: CC(C)[C@H](NC(=O)c1cc(-c2cnn3cc(-c4ccc(OCCN5CCCCC5)cc4)cnc23)cs1)C(F)(F)F

inhibition [10]: 8% | fold change (FC) [11]: 0 | inhibition [12]: 0%
Compound: O=C(N[C@@H](C1CC1)C(F)(F)F)c1cc(-c2cnn3cc(-c4ccc(F)cc4)cnc23)cs1
